# Results collected from several papers.
# Compare with care: the assays were run in different laboratories.
SMILES,target or system,test,test system,setting,measurement,result
C=CC(=O)N1CCC[C@@H](n2nc(-c3ccc(Oc4ccccc4)cc3)c3c(N)ncnc32)C1,Staphylococcus aureus,microbial growth,NCTC8325,,MIC,> 30 µM
c1cncc(-c2cccc(Nc3nccc(NC4CCC4)n3)c2)c1,MV4-11,"cell growth or viability, ATP luminescence",,72 h,EC50,> 17000 nM
CNC(=O)c1c(F)cccc1Nc1nc(Nc2cc3c(cc2OC)CCN3C(=O)CN(C)C)nc2[nH]ccc12,Staphylococcus aureus,microbial growth,NCTC8325,,MIC,> 30 µM
c1ccc(-c2ccc(Nc3nccc(NC4CCCCC4)n3)cc2)nc1,MV4-11,"cell growth or viability, ATP luminescence",,72 h,EC50,41 nM
Cc1nn(-c2nc3ccc(Br)cc3s2)c2c1C(=O)c1ccccc1-2,Staphylococcus aureus,"microbial growth, well diffusion",NCIM5021,250 µg/mL,inhibition zone,11 mm
COC(C)(C)CCC[C@](C)(O)[C@H]1CC[C@]2(C)[C@@H]1[C@H](O)C[C@@H]1[C@@]3(C)CC[C@H](O)C(C)(C)[C@@H]3CC[C@]12C,BEAS-2B,cell growth or viability,,"25 µM, 24 h",inhibition,~50%
COc1ccc2nc(-n3nc(C)c4c3-c3ccccc3C4=O)sc2c1,Staphylococcus aureus,"microbial growth, well diffusion",NCIM5021,500 µg/mL,inhibition zone,12 mm
O=C1NC(=S)N/C1=C\c1ccc(-c2ccc(N(c3ccccc3)c3ccccc3)cc2)cc1,Staphylococcus aureus,"microbial killing, broth dilution",ATCC25923,,MBC,> 1000 µg/mL
CC(C)Nc1ccnc(Nc2cccc(-c3ncco3)c2)n1,MV4-11,"cell growth or viability, ATP luminescence",,72 h,EC50,1060 nM
CC(C)Cc1nn(-c2nc3ccc(Br)cc3s2)c2c1C(=O)c1ccccc1-2,Staphylococcus aureus,"microbial growth, well diffusion",NCIM5021,500 µg/mL,inhibition zone,14 mm
C#CCCC1(CC(=O)N2CCN(c3ccccc3)CC2)N=N1,Staphylococcus aureus,microbial growth,NCTC8325,,MIC,> 100 µM
